Test results from ChEMBL document CHEMBL1772972, “Differential gene expression in rat vascular smooth muscle cells following treatment with coptisine exerts a selective antiproliferative effect” (2011).
The source made the active and inactive calls. The calls are words filed in the database; no cut-off is given here.

Key:
[1] = Antiproliferative activity against rat VSMC assessed as cell growth inhibition; format: functional
In short: (§1)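 Cells are seeded at 1 × 10^4/well in 24-well plates and cultured 24 h. Alkaloid is then added at increasing concentrations for 72 h. Medium is renewed and MTT added at 1 mg/mL for 4 h. Formazan is dissolved in SDS and A570 read. Growth % = (treated − time 0)/(control − time 0). GI50 is taken from the curves. Data are mean ± SE of 3 wells. Primary VSMCs come from aortas of 10-week male Sprague-Dawley rats, used at passages 5–15.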

[2] = Growth inhibition against rat VSMC after 72 hrs by MTT assay; format: functional; in short: as §1
A10 [3] = test: Down regulation of Prim2 mRNA expression in rat A10 cells at 30 uM after 24 hrs by quantitative RT-PCR analysis; format: functional, cell-based
In short: (§2)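 A10 rat aortic smooth muscle cells were seeded at 6 × 10^4 cells/well in 6-well plates and exposed to 30 μM alkaloid for 24 h at 37 °C in 5% CO2. The cells were then harvested and target mRNA levels were quantified by quantitative RT-PCR.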

[4] = Growth inhibition against human RKN cells after 48 hrs by MTT assay; format: functional
In short: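 RKN human ovarian leiomyosarcoma cells are seeded at 2 × 10^4/well in 24-well plates and cultured 24 h. Alkaloid is then added at increasing concentrations for 48 h. Medium is renewed and MTT added at 200 μg/mL for 4 h. Formazan is dissolved in SDS and A570 read. Growth % is calculated relative to time-0 and untreated absorbances. GI50 is taken from the curves. Data are mean ± SE of 3 wells.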

A10 [5] = test: Growth inhibition against rat A10 cells after 72 hrs by MTT assay; format: functional; conditions: A10, 72 h
G-402 = test: Growth inhibition against human G402 cells after 48 hrs by MTT assay; format: functional; conditions: G-402, 48 h
In short: (§3)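 Cells were seeded in 24-well plates (SKN 1 × 10^4, G-402 2 × 10^4 cells/well) and cultured for 24 h. Alkaloid was then added, for 72 h with SKN or 48 h with G-402, and the medium was renewed. MTT was added (SKN 400 μg/mL, G-402 200 μg/mL) for 4 h, formazan was solubilized in SDS, and A570 was read. Growth % was corrected for time-0 absorbance relative to control, with 3 wells per point, and GI50 was derived from the concentration–growth data.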

[6] = Growth inhibition against human SKN cells after 72 hrs by MTT assay; format: functional; in short: as §3
A10 [7] = test: Downregulation of Impk mRNA expression in rat A10 cells at 30 uM after 24 hrs by quantitative RT-PCR analysis; format: functional, cell-based; in short: as §2
A10 [8] = test: Downregulation of Scd2 mRNA expression in rat A10 cells at 30 uM after 24 hrs by quantitative RT-PCR analysis; format: functional, cell-based; in short: as §2
A10 [9] = test: Upregulation of Rgc32 mRNA expression in rat A10 cells at 3 to 30 uM […] by quantitative RT-PCR analysis; format: functional, cell-based
In short: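 A10 cells were plated at 6.0 × 10^4 cells/well in 6-well plates. They were treated across a concentration series for 24 h, or for 1, 3, 6, 12 or 24 h in a time course. Rgc32 mRNA was then measured by quantitative RT-PCR. Results are mean ± SD of 3 wells, compared against untreated control.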

A10 [10] = test: Upregulation of in Gadd45a mRNA expression in rat A10 cells at 3 uM after 24 hrs by quantitative RT-PCR analysis; format: functional, cell-based
[11] = Upregulation of Gadd45a mRNA expression in rat 3Y1 cells at 30 uM after 24 hrs by quantitative RT-PCR analysis; format: functional, cell-based
A10 [12] = test: Upregulation of Rgc32 mRNA expression in rat A10 cells at 3 uM after 24 hrs by quantitative RT-PCR analysis; format: functional, cell-based
[13] = Upregulation of Rgc32 mRNA expression in rat 3Y1 cells at 3 to 30 uM after 24 hrs by quantitative RT-PCR analysis; format: functional, cell-based
A10 [14] = test: Upregulation of p53 mRNA expression in rat A10 cells at 3 to 30 uM after 24 hrs by quantitative RT-PCR analysis; format: functional, cell-based
A10 [15] = test: Cell cycle arrest in Gadd45a overexpressing rat A10 cells assessed as accumulation at G2/M phase; format: functional, cell-based
A10 [16] = test: Cell cycle arrest in Rgc32 overexpressing rat A10 cells assessed as accumulation at G2/M phase; format: functional, cell-based
A10 [17] = test: Upregulation of Rgc32 mRNA expression in rat A10 cells at 3 to 30 uM after 24 hrs by quantitative RT-PCR analysis; format: functional, cell-based
A10 [18] = test: Upregulation of Gadd45a mRNA expression in rat A10 cells at 30 uM after 3 hrs by quantitative RT-PCR analysis; format: functional, cell-based
A10 [19] = test: Upregulation of Gadd45a mRNA expression in rat A10 cells at 30 uM after 24 hrs by quantitative RT-PCR analysis relative to control; format: functional
A10 [20] = test: Upregulation of p21 mRNA expression in rat A10 cells at 3 to 30 uM after 24 hrs by quantitative RT-PCR analysis; format: functional, cell-based
A10 [21] = test: Upregulation of Gadd45a mRNA expression in rat A10 cells at 30 uM after 6 hrs by quantitative RT-PCR analysis; format: functional, cell-based
A10 [22] = test: Upregulation of Rgc32 mRNA expression in rat A10 cells at 30 uM after 24 hrs by quantitative RT-PCR analysis relative to control; format: functional
[23] = Growth inhibition against mouse BC3H1 cells after 72 hrs by MTT assay; format: functional; conditions: BC3H-1, 72 h; in short: as §1
A10 [24] = test: Upregulation of Calm1 mRNA expression in rat A10 cells at 30 uM after 24 hrs by quantitative RT-PCR analysis; format: functional, cell-based; in short: as §2
A10 [25] = test: Upregulation of Jak2 mRNA expression in rat A10 cells at 30 uM after 24 hrs by quantitative RT-PCR analysis; format: functional, cell-based; in short: as §2
A10 [26] = test: Upregulation of Ogfrl1 mRNA expression in rat A10 cells at 30 uM after 24 hrs by quantitative RT-PCR analysis; format: functional, cell-based; in short: as §2

Structure (SMILES)	GI50 [1]	GI50 [2]	Activity (A10 [3])	GI50 [4]	GI50 (A10 [5])	GI50 (G-402)	GI50 [6]	Activity (A10 [7])	Activity (A10 [8])	Activity (A10 [9])	other results
COc1ccc2cc3[n+](cc2c1OC)CCc1cc2c(cc1-3)OCO2 [BERBERINE CHLORIDE]	95.1 µM	95.1 µM	Active	49.6 µM	102 µM	11.9 µM	15.9 µM	Active	Active	inactive	
[Cl-].c1c2c(cc3c1OCO3)-c1cc3ccc4c(c3c[n+]1CC2)OCO4 [COPTISINE CHLORIDE]	3.3 µM	3.35 µM	Active	33 µM	4.49 µM	19.1 µM	11.8 µM	Active	Active	inactive	Activity (A10 [10]): inactive; fold change (FC) [11]: 1.5; Activity (A10 [12]): inactive; Activity [13]: inactive; Activity (A10 [14]): inactive; Activity (A10 [15]): Active; Activity (A10 [16]): Active; Activity (A10 [17]): Active; Activity (A10 [18]): Active; fold change (FC) (A10 [19]): 8; Activity (A10 [20]): Active; Activity (A10 [21]): inactive; fold change (FC) (A10 [22]): 3.5; GI50 [23]: 105 µM
COc1cc2c(cc1OC)-c1cc3ccc(OC)c(OC)c3c[n+]1CC2 [PALMATINE CHLORIDE]			Active			83.1 µM	57.4 µM	Active	Active	inactive	Activity (A10 [24]): Active; Activity (A10 [25]): Active; Activity (A10 [26]): Active
